Our source for the Activity values is ChEMBL document CHEMBL4028909, “Discovery of an Orally Bioavailable Benzofuran Analogue That Serves as a β-Amyloid Aggregation Inhibitor for the Potential Treatment of Alzheimer's Disease” (J Med Chem, 2018).

Activity calls are given as the source filed them. No cut-off for these calls is given here.

The test addresses Amyloid-beta precursor protein (Homo sapiens) (UniProt P05067). As to the kind of experiment: Induction of HFIP-pretreated amyloid beta (1 to 42) (unknown origin) disaggregation after 48 hrs by silver staining-based SDS-PAGE analysis. An outline of the steps:
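Aβ aggregates were incubated with compound for 48 h, with congo red as positive control. Size distribution (monomer, dimer, trimer, high-molecular-weight species) was analysed by SDS-PAGE with silver staining at the start and at the end of incubation.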

Sequence of Amyloid-beta precursor protein (Homo sapiens) (P05067 whole entry): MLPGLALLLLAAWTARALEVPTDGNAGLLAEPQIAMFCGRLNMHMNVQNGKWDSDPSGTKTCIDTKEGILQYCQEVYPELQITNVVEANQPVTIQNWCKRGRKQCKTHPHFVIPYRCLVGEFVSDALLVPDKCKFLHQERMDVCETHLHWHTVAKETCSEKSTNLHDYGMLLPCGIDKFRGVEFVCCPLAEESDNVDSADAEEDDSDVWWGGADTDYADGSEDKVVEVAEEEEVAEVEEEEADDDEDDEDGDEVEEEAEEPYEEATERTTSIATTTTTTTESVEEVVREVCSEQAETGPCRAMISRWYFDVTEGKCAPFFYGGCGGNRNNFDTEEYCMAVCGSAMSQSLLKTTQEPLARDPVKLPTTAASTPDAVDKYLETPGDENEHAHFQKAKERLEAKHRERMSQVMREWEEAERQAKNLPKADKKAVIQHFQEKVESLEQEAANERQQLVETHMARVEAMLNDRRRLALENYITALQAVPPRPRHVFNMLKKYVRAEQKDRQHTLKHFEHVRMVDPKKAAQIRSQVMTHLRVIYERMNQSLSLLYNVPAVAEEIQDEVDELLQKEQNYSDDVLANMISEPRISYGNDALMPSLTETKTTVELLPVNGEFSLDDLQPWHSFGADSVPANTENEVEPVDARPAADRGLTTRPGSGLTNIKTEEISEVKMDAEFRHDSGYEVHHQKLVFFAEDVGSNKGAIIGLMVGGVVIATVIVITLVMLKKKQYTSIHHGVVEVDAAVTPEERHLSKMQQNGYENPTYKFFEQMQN

Turning to `Nc1c(/N=N/c2ccc(-c3ccc(/N=N/c4cc(S(=O)(=O)O)c5ccccc5c4N)cc3)cc2)cc(S(=O)(=O)O)c2ccccc12`, the result was Active.
